ChEMBL document CHEMBL1221296, “New synthetic flavone derivatives induce apoptosis of hepatocarcinoma cells” (Bioorg Med Chem, 2010)
Activity calls are given as the source filed them. No cut-off for these calls is given here.

Key:
HepG2 [1] = assay: Cytotoxicity against human HepG2 cells by MTT assay; format: functional, cell-based
Outline: (§1)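 Cells grown in DMEM with 10% FBS, penicillin and streptomycin at 37 °C under 5% CO₂. Seeded at 5 × 10³ per 100 µl per well and exposed to compound at 0.5–50 µM for 72 h. MTT (5 mg/ml) added for 5 h, formazan dissolved in DMSO, absorbance read at 490 nm. IC₅₀ is the concentration giving 50% growth inhibition; means of three independent determinations.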

HepG2 [2] = assay: Cell cycle arrest in human HepG2 cells assessed as accumulation at subG0 phase at 25 uM after 36 hrs by FACSan flow cytometry; format: functional
Outline: (§2)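 Cells were treated for 36 h, then washed twice in ice-cold PBS and fixed overnight in 70% ethanol at 4 °C. They were resuspended at 5 × 10⁵/ml in propidium iodide (50 µg/ml in 0.1% sodium citrate, 0.03% v/v Nonidet P-40) and held 30 min on ice. DNA-content histograms were read by FACScan flow cytometry, with sub-G₀ scored as apoptotic.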

HeLa = assay: Growth inhibition of human HeLa cells after 72 hrs by MTT assay; format: functional, cell-based; outline: as §1
HepG2 [3] = assay: Cell cycle arrest in human HepG2 cells assessed as accumulation at G2 phase at 10 uM after 36 hrs by FACSan flow cytometry; format: functional; outline: as §2
HepG2 [4] = assay: Cell cycle arrest in human HepG2 cells assessed as accumulation at S phase at 10 uM after 36 hrs by FACSan flow cytometry; format: functional; outline: as §2
MCF7 = assay: Growth inhibition of human MCF7 cells after 72 hrs by MTT assay; format: functional, cell-based; conditions: MCF7, 72 h; outline: as §1
[5] = Growth inhibition of human CNE1 cells after 72 hrs by MTT assay; format: functional, cell-based; conditions: CNE; outline: as §1
[6] = Growth inhibition of human CNE2 cells after 72 hrs by MTT assay; format: functional, cell-based; conditions: CNE-2, 72 h; outline: as §1
HepG2 [7] = assay: Induction of apoptosis in human HepG2 cells assessed as DNA fragmentation at 10 uM after 36 hrs by agarose gel electrophoresis; format: functional, cell-based
Outline: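 HepG-2 cells (1 × 10⁶) exposed to 0, 5, 10, 25 and 50 µM for 36 h, then trypsinized and lysed in 10 mM Tris–HCl pH 7.4, 10 mM EDTA, 0.5% Triton X-100 and proteinase K (200 µg/ml). DNA isolated by organic extraction, run on 2% agarose and stained with ethidium bromide to detect laddering.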

HepG2 [8] = assay: Induction of apoptosis in human HepG2 cells assessed as change in cellular morphology at 10 uM after 36 hrs […]; format: functional, cell-based
HepG2 [9] = assay: Cell cycle arrest in human HepG2 cells assessed as accumulation at G1 phase at 5 uM after 36 hrs by FACSan flow cytometry; format: functional; outline: as §2
HepG2 [10] = assay: Cell cycle arrest in human HepG2 cells assessed as accumulation at subG0 phase at 5 uM after 36 hrs by FACSan flow cytometry; format: functional; outline: as §2
HepG2 [11] = assay: Cell cycle arrest in human HepG2 cells assessed as accumulation at G2 phase at 5 uM after 36 hrs by FACSan flow cytometry; format: functional; outline: as §2
HepG2 [12] = assay: Cell cycle arrest in human HepG2 cells assessed as accumulation at S phase at 5 uM after 36 hrs by FACSan flow cytometry; format: functional; outline: as §2
HepG2 [13] = assay: Cell cycle arrest in human HepG2 cells assessed as accumulation at subG0 phase at 10 uM after 36 hrs by FACSan flow cytometry; format: functional; outline: as §2
HepG2 [14] = assay: Cell cycle arrest in human HepG2 cells assessed as accumulation at G1 phase at 10 uM after 36 hrs by FACSan flow cytometry; format: functional; outline: as §2
HepG2 [15] = assay: Cell cycle arrest in human HepG2 cells assessed as accumulation at G1 phase at 25 uM after 36 hrs by FACSan flow cytometry; format: functional; outline: as §2
HepG2 [16] = assay: Cell cycle arrest in human HepG2 cells assessed as accumulation at G2 phase at 25 uM after 36 hrs by FACSan flow cytometry; format: functional; outline: as §2
HepG2 [17] = assay: Cell cycle arrest in human HepG2 cells assessed as accumulation at S phase at 25 uM after 36 hrs by FACSan flow cytometry; format: functional; outline: as §2
HepG2 [18] = assay: Cell cycle arrest in human HepG2 cells assessed as accumulation at subG0 phase at 50 uM after 36 hrs by FACSan flow cytometry; format: functional; outline: as §2
HepG2 [19] = assay: Cell cycle arrest in human HepG2 cells assessed as accumulation at G1 phase at 50 uM after 36 hrs by FACSan flow cytometry; format: functional; outline: as §2
HepG2 [20] = assay: Cell cycle arrest in human HepG2 cells assessed as accumulation at G2 phase at 50 uM after 36 hrs by FACSan flow cytometry; format: functional; outline: as §2
HepG2 [21] = assay: Cell cycle arrest in human HepG2 cells assessed as accumulation at S phase at 50 uM after 36 hrs by FACSan flow cytometry; format: functional; outline: as §2
HepG2 [22] = assay: Induction of apoptosis in human HepG2 cells assessed as caspase 3 activation at 50 uM after 2 to 24 hrs; format: functional, cell-based
Outline: (§3)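 HepG-2 cells were treated for 0, 2, 4, 8, 14 and 24 h. Lysates were made on ice and cleared at 20,000g, 4 °C, and protein was measured by Bradford. 0.1 mg protein was incubated 2 h at 37 °C with Ac-DEVD-pNA (caspase-3), Ac-IETD-pNA (caspase-8) or Ac-LEHD-pNA (caspase-9), and pNA release was read at 405 nm.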

HepG2 [23] = assay: Induction of apoptosis in human HepG2 cells assessed as caspase 8 activation at 50 uM after 2 to 24 hrs; format: functional, cell-based; outline: as §3
HepG2 [24] = assay: Induction of apoptosis in human HepG2 cells assessed as caspase 9 activation at 50 uM after 2 to 24 hrs; format: functional, cell-based; outline: as §3
HepG2 [25] = assay: Induction of apoptosis in human HepG2 cells assessed as decrease in Bcl2 mRNA expression after 26 hrs by RT-PCR; format: functional, cell-based
Outline: (§4)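 HepG-2 cells treated at 0, 5, 10, 25 and 50 µM for 26 h. cDNA made from 1 µg total RNA and amplified for Bcl-2 and Bax over 30 cycles (98 °C 15 s, 57 °C 10 s, 72 °C 35 s), with GAPDH as control. Results expressed as fold change relative to control.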

HepG2 [26] = assay: Induction of apoptosis in human HepG2 cells assessed as increase in […] mRNA expression after 26 hrs by RT-PCR; format: functional, cell-based; outline: as §4

CC(C)c1ccc2oc(-c3cccc([N+](=O)[O-])c3)cc(=O)c2c1
IC50 (HepG2 [1]): > 50 µM

O=c1cc(C2CCCCC2)oc2ccc(Cl)cc12
IC50 (HepG2 [1]): 20 µM

COc1cc(-c2cc(=O)c3cc(C(C)C)ccc3o2)cc(OC)c1OC
IC50 (HepG2 [1]): 3.6 µM

CC(C)c1ccc2oc(C3CCCC3)cc(=O)c2c1
IC50 (HepG2 [1]): 8.6 µM

O=c1cc(C2CCCC2)oc2c1ccc1ccccc12
IC50 (HepG2 [1]): 6.1 µM

CC(C)c1ccc2oc(-c3ccc([N+](=O)[O-])cc3)cc(=O)c2c1
IC50 (HepG2 [1]): > 50 µM

O=c1cc(C2CCCC2)oc2ccc(Cl)cc12
IC50 (HepG2 [1]): 13.4 µM

O=c1cc(C2CCCCC2)oc2c1ccc1ccccc12
IC50 (HepG2 [1]): 2.9 µM

COc1ccccc1-c1cc(=O)c2cc(C(C)C)ccc2o1
IC50 (HepG2 [1]): 5.4 µM

COc1ccc(-c2cc(=O)c3cc(C(C)C)ccc3o2)cc1
IC50 (HepG2 [1]): 9.9 µM

COc1cccc(-c2cc(=O)c3cc(C(C)C)ccc3o2)c1
IC50 (HepG2 [1]): 2.1 µM

CC(C)c1ccc2oc(C3CCCCC3)cc(=O)c2c1
IC50 (HepG2 [1]): 18 µM

CC(C)c1ccc2oc(-c3ccccc3)cc(=O)c2c1
IC50 (HepG2 [1]): 6.4 µM

COc1cc(OC)cc(-c2cc(=O)c3cc(Cl)ccc3o2)c1
IC50 (HepG2 [1]): 1.1 µM
Activity (HepG2 [2]): 55.83%
IC50 (HeLa): 3000 nM
Activity (HepG2 [3]): 13.47%
Activity (HepG2 [4]): 13.32%
IC50 (MCF7): 7.4 µM
IC50 [5]: 10.4 µM
IC50 [6]: 12.9 µM
Activity (HepG2 [7]): Active
Activity (HepG2 [8]): Active
Activity (HepG2 [9]): 41.67%
Activity (HepG2 [10]): 21.54%
Activity (HepG2 [11]): 16.47%
Activity (HepG2 [12]): 20.32%
Activity (HepG2 [13]): 34.54%
Activity (HepG2 [14]): 38.67%
Activity (HepG2 [15]): 23.38%
Activity (HepG2 [16]): 11.47%
Activity (HepG2 [17]): 9.32%
Activity (HepG2 [18]): 79.32%
Activity (HepG2 [19]): 11.52%
Activity (HepG2 [20]): 5.69%
Activity (HepG2 [21]): 3.47%
Activity (HepG2 [22]): Active
Activity (HepG2 [23]): Active
Activity (HepG2 [24]): Active
Activity (HepG2 [25]): Dose-dependent effect
Activity (HepG2 [26]): Active
